pKi: −log10 of the molar value. Active and inactive are the calls of the source. The calls are words filed in the database; no cut-off is given here.

The species entered for series [1] is Mus musculus. As to the kind of experiment: Binding affinity to amyloid beta in transgenic C57BL/6 mouse hippocampus harboring APPswe and PSEN1 double mutation at 185 to 370 kBq after 1 hr by autoradiographic analysis. Format: tissue-based. To be noted: tested as the 18F-labelled form. An outline of the steps:
(§1)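 Paraffin-embedded brain sections from male APPswe/PSEN1 transgenic C57BL6 mice (11 months old) and wild-type C57BL6 controls (11 months old) were incubated with [18F] tracer (185–370 kBq) for 1 h at room temperature, washed with 40% EtOH, dried and exposed to an imaging plate for 1 h. Plaques were confirmed on the same sections by thioflavin-S (0.125%) fluorescent staining.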

Series [2] has as its target Amyloid-beta precursor protein (Homo sapiens, UniProt P05067). As to the kind of experiment: Displacement of [125I]IMPY from amyloid beta (1 to 42) (unknown origin) after 3 hrs by gamma counting analysis. An outline of the steps: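 Test compound ranged over 10^-4 to 10^-8.5 in ethanol, in 0.05% BSA, 1 mL total. Incubation was 3 h at room temperature, then GF/B filtration and gamma counting. IC50 came from three independent experiments, and Ki was derived by Cheng–Prusoff.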

The species named for series [3] is Mus musculus. As to the kind of experiment: Binding affinity to amyloid beta in transgenic C57BL/6 mouse hippocampus harboring APPswe and PSEN1 double mutation at 185 to 370 kBq after 1 hr by thioflavin-S staining-based assay. The note with it: tested as the 18F-labelled form. Format: tissue-based. An outline of the steps: as §1
The species entered for series [4] is Mus musculus. Nature of the series: Binding affinity to amyloid beta in transgenic C57BL/6 mouse cerebellum harboring APPswe and PSEN1 double mutation at 185 to 370 kBq after 1 hr by thioflavin-S staining-based assay. To be noted: tested as the 18F-labelled form. It counts as tissue-based. An outline of the steps: as §1
Series [5] is filed under the species Mus musculus. As to the kind of experiment: Binding affinity to amyloid beta in wild-type C57BL/6 mouse brain at 185 to 370 kBq after 1 hr by autoradiographic analysis. Format: tissue-based. To be noted: tested as the 18F-labelled form. An outline of the steps: as §1
Series [6] is filed under the species Mus musculus. Nature of the series: Binding affinity to amyloid beta in transgenic C57BL/6 mouse cerebellum harboring APPswe and PSEN1 double mutation at 185 to 370 kBq after 1 hr by autoradiographic analysis. The note with it: tested as the 18F-labelled form. It counts as tissue-based. An outline of the steps:
as §1

The species named for series [7] is Mus musculus. Nature of the series: Binding affinity to amyloid beta in transgenic C57BL/6 mouse cortex harboring APPswe and PSEN1 double mutation at 185 to 370 kBq after 1 hr by autoradiographic analysis. To be noted: tested as the 18F-labelled form. An outline of the steps:
as §1

The species named for series [8] is Mus musculus. As to the kind of experiment: Binding affinity to amyloid beta in transgenic C57BL/6 mouse cortex harboring APPswe and PSEN1 double mutation at 185 to 370 kBq after 1 hr by thioflavin-S staining-based assay. The note with it: tested as the 18F-labelled form. An outline of the steps:
as §1

A further series concerns Brain. Nature of the series: Ratio of drug level in brain after 2 mins to drug level in brain after 60 mins in ICR mouse. To be noted: in vivo. Format: ADME, tissue-based. An outline of the steps: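 Male normal ICR mice (5 weeks old), n = 5 per time point, received a tail-vein injection of [18F] tracer (740–1110 kBq/mL) in saline containing 10% EtOH. Mice were sacrificed at 2, 10, 30 and 60 min. Organs were removed, weighed and gamma-counted, and data were expressed as %ID/g.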

Series [9] in a line: Ratio of drug level in brain to blood in ICR mouse after 2 mins. The note with it: brain and blood, read-out: BBR. It counts as ADME, tissue-based. An outline of the steps: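 Male ICR mice (5 weeks) received the ¹⁸F tracer (740–1110 kBq/mL) in saline with 10% EtOH by tail-vein injection. Five mice per time point were sacrificed at 2, 10, 30 and 60 min. Organs were removed, weighed and gamma-counted, and expressed as %ID/g. The ratio is brain %ID/g over blood %ID/g at 2 min.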

Amyloid-beta precursor protein, sequence (P05067 whole entry): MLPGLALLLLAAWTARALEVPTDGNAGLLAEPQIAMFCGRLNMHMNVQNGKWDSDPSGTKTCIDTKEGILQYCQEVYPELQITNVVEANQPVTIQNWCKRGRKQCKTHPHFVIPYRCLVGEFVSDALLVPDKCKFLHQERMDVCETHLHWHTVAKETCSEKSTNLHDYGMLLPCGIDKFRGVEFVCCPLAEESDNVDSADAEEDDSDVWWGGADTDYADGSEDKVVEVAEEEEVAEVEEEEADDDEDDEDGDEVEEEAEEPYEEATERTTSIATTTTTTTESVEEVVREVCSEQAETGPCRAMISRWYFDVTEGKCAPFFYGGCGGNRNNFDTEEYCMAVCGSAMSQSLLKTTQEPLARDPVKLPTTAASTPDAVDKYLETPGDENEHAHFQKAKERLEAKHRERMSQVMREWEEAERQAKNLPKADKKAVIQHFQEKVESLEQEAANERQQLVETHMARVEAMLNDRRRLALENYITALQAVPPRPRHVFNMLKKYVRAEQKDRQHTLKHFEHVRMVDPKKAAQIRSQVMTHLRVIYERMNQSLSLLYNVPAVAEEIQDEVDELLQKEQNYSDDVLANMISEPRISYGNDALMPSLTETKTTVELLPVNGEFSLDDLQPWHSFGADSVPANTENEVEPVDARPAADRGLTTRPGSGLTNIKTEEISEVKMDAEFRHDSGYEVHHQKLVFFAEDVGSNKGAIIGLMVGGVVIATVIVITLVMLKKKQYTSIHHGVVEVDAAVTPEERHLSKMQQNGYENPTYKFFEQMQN

On to `CN(CCF)c1ccc(-c2cc3ccccc3[nH]2)cc1`, for which the outcome in the series filed under Mus musculus [1], in the series filed under Mus musculus [3], in the series filed under Mus musculus [4], in the series listed under Mus musculus [6], in the series filed under Mus musculus [7] and in the series listed under Mus musculus [8] was Active. The pKi in series [2] is 7.55. Moreover, the result in the series filed under Mus musculus [5] was inactive.
Take `CNc1ccc(-c2cc3cc([125I])ccc3[nH]2)cc1`: the Ratio in the series on Brain is given as 1.33. The Kp at 2 min in [9] was found to be 0.29.
In the case of `Cn1c(-c2ccc(NCCF)cc2)cc2ccccc21`, the negative logarithm of the Ki (pKi) in series [2] was 5.99.
Still for that read-out and setting: in the case of `CN(CCCF)c1ccc(-c2cc3ccccc3n2C)cc1` it was 7.10.
The same measure, in the same setting: in the case of `Cn1c(-c2ccc(NCCCF)cc2)cc2ccccc21` it was 5.96.
